Experimental findings from ChEMBL document CHEMBL4011658 (J Med Chem, 2017) are described below.

≈ marks a conversion by molar mass, not a printed value. Calls of active or inactive are those of the source. Residues, ends and D or L forms follow the SMILES beside them. *: point of attachment. Boc = CC(C)(C)OC(=O)*; NHBn = c1ccc(CN*)cc1

Data set [1] is described as follows: Selectivity index, ratio of cytotoxicity against African green monkey VERO cells to IC50 for methicillin-resistant Staphylococcus aureus ATCC 33591. The conditions noted are these: read-out: Selectivity Index. The class given is toxicity, cell-based. Summed up:
(§1)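 Selectivity index is the ratio CTX/IC50. For CTX, cells were seeded at 25 000 per well and grown 24 h, then given peptide up to 10 μg/mL for 48 h, with neutral red uptake read-out. […] OD530 was read before and after 16−20 h at 35 °C.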

Data set [2] can be described thus: Selectivity index, ratio of cytotoxicity against human BT549 cells to IC50 for Staphylococcus aureus ATCC 29213. The class given is toxicity, cell-based. The following applies: read-out: Selectivity Index. Put shortly:
(§2)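 Selectivity index is the ratio CTX/IC50. For CTX, cells were seeded at 25 000 per well and grown 24 h, then exposed to peptide up to 10 μg/mL for 48 h, with viability by neutral red uptake. […] The inoculum was 5 × 10^5 CFU/mL, with OD530 read before and after incubation.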

Data set [3] in a line: Selectivity index, ratio of cytotoxicity against human SK-MEL cells to IC50 for Cryptococcus neoformans ATCC 90113. The class given is toxicity, cell-based. The conditions noted are these: read-out: Selectivity Index.
A short description of data set [4]: Selectivity index, ratio of cytotoxicity against human SKOV3 cells to IC50 for Staphylococcus aureus ATCC 29213. The following applies: read-out: Selectivity Index. In kind it is toxicity, cell-based. Put shortly: as §2
A further data set relates to BT-549. Put plainly: Cytotoxicity against human BT549 cells assessed as reduction in cell viability after 48 hrs by neutral red uptake assay. The class given is cell-based. The following applies: bt-549, 48 h. Put shortly: (§3)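 Cells seeded at 25 000 per well and grown 24 h to confluence, then exposed to peptides up to 10 μg/mL for 48 h; viability by modified neutral red uptake; doxorubicin positive control, DMSO negative control.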

Data set [5] in a line: Selectivity index, ratio of cytotoxicity against pig LLC-PK1 cells to IC50 for Cryptococcus neoformans ATCC 90113. In kind it is toxicity, cell-based. The conditions noted are these: read-out: Selectivity Index.
Another data set has as its system Vero. In words: Cytotoxicity against African green monkey Vero cells assessed as reduction in cell viability after 48 hrs by neutral red uptake assay. The class given is cell-based. The conditions noted are these: chlorocebus sabaeus. Summed up:
as §3

The next data set has as its system SK-OV-3. In words: Cytotoxicity against human SKOV3 cells assessed as reduction in cell viability after 48 hrs by neutral red uptake assay. In kind it is cell-based. The conditions noted are these: sk-ov-3, 48 h. Summed up:
as §3

The subject of the next data set is LLC-PK1. Put plainly: Cytotoxicity against pig LLC-PK1 cells assessed as reduction in cell viability after 48 hrs by neutral red uptake assay. The following applies: llc-pk1, 48 h. The class given is cell-based, Sus scrofa. Summed up: as §3
A short description of data set [6]: Selectivity index, ratio of cytotoxicity against human SKOV3 cells to IC50 for methicillin-resistant Staphylococcus aureus ATCC 33591. The conditions noted are these: read-out: Selectivity Index. In kind it is toxicity, cell-based. Summed up: as §1
Another data set has as its system Cryptococcus neoformans. In words: Antifungal activity against Cryptococcus neoformans ATCC 90113 after 70 to 74 hrs by alamar blue dye based CLSI method. The class given is functional. (In general: The colour change of resazurin is a common sign of viable cells or microbes.)
The subject of data set [7] is Staphylococcus aureus. In words: Antibacterial activity against Staphylococcus aureus ATCC 29213 after […] hrs by alamar blue dye based CLSI method. In kind it is functional.
Data set [8] can be described thus: Selectivity index, ratio of cytotoxicity against African green monkey VERO cells to IC50 for Cryptococcus neoformans ATCC 90113. The class given is toxicity, cell-based. The following applies: read-out: Selectivity Index.
For another data set, the system named is Escherichia coli. In words: Antibacterial activity against Escherichia coli ATCC 35218 after 16 to 20 hrs by alamar blue dye based CLSI method. The class given is functional.
Data set [9] is described as follows: Selectivity index, ratio of cytotoxicity against human SK-MEL cells to IC50 for Staphylococcus aureus ATCC 29213. In kind it is toxicity, cell-based. The following applies: read-out: Selectivity Index. Summed up: as §2
Data set [10] is described as follows: Selectivity index, ratio of cytotoxicity against human BT549 cells to IC50 for Cryptococcus neoformans ATCC 90113. The class given is toxicity, cell-based. The following applies: read-out: Selectivity Index.
The nature of data set [11]: Selectivity index, ratio of cytotoxicity against pig LLC-PK1 cells to IC50 for Staphylococcus aureus ATCC 29213. In kind it is toxicity, cell-based. The following applies: read-out: Selectivity Index. Put shortly: as §2
A further data set deals with Aspergillus. Put plainly: Antifungal activity against Aspergillus. The class given is functional.
Data set [12] is described as follows: Selectivity index, ratio of cytotoxicity against African green monkey VERO cells to IC50 for Staphylococcus aureus ATCC 29213. In kind it is toxicity, cell-based. The conditions noted are these: read-out: Selectivity Index. Summed up:
as §2

For the next data set, the system named is SK-MEL. Put plainly: Cytotoxicity against human SK-MEL cells assessed as reduction in cell viability after 48 hrs by neutral red uptake assay. The class given is cell-based. Summed up:
as §3

A short description of data set [13]: Selectivity index, ratio of cytotoxicity against human SKOV3 cells to IC50 for Cryptococcus neoformans ATCC 90113. In kind it is toxicity, cell-based. The following applies: read-out: Selectivity Index.
In the next data set the test system is Candida. In words: Antifungal activity against Candida. In kind it is functional.
For data set [14], the system named is Staphylococcus aureus. In words: Antibacterial activity against methicillin-resistant Staphylococcus aureus ATCC 33591 after 16 to 20 hrs by alamar blue dye based CLSI method. In kind it is functional.
Data set [15] is described as follows: Selectivity index, ratio of cytotoxicity against pig LLC-PK1 cells to IC50 for methicillin-resistant Staphylococcus aureus ATCC 33591. The following applies: read-out: Selectivity Index. The class given is toxicity, cell-based. Summed up: as §1
Data set [16] in a line: Selectivity index, ratio of cytotoxicity against human SK-MEL cells to IC50 for methicillin-resistant Staphylococcus aureus ATCC 33591. The class given is toxicity, cell-based. The conditions noted are these: read-out: Selectivity Index. Put shortly: as §1
Data set [17] in a line: Selectivity index, ratio of cytotoxicity against human BT549 cells to IC50 for methicillin-resistant Staphylococcus aureus ATCC 33591. The class given is toxicity, cell-based. The conditions noted are these: read-out: Selectivity Index. Put shortly:
as §1

The term IC50 denotes the point on the concentration scale where inhibition reaches its midpoint. In general, MFC refers to the lowest tested concentration that kills the fungus rather than only halting it. The MIC is the lowest concentration found to suppress growth. One may read the MBC as the smallest concentration meeting the test's criterion for killing. In the case of `CC(C)(C)c1ccc(-c2nc(C[C@H](NC(=O)[C@H](Cc3c[nH]c4ccccc34)NC(=O)[C@@H](N)Cc3c[nH]c(-c4ccc(C(C)(C)C)cc4)n3)C(=O)NCc3ccccc3)c[nH]2)cc1`, the selectivity ratio is above 1.49 in [1]; above 2.68 in [2]; above 3.8 in data set [3]; above 2.68 in data set [4]; above 3.8 in data set [5]; above 1.49 in data set [6]. In addition, the selectivity ratio is above 3.8 in data set [8]; above 2.68 in data set [9]; above 3.8 in data set [10]; above 2.68 in data set [11]; above 2.68 in data set [12]; above 3.8 in data set [13]. Further, the selectivity ratio in data set [15], in data set [16] and in [17] was above 1.49 each time. In addition, the Activity in the data set with BT-549, with Vero, with SK-OV-3, with LLC-PK1 and in the data set with SK-MEL was above 10 µg/mL each time. In addition, the IC50 in the data set with Cryptococcus neoformans came to 2.6 µg/mL (≈ 3.12 µM); with Staphylococcus aureus [7] it was 3.72 µg/mL (≈ 4.47 µM); with Staphylococcus aureus [14], 6.7 µg/mL (≈ 8.05 µM). Also, the MFC against Cryptococcus neoformans came out at 5 µg/mL (≈ 6.01 µM). The MIC against Cryptococcus neoformans was 5 µg/mL (≈ 6.01 µM); against Staphylococcus aureus [7], 10 µg/mL (≈ 12 µM); against Staphylococcus aureus [14], above 20 µg/mL. Further, the MBC with Staphylococcus aureus [7] was 20 µg/mL (≈ 24 µM); against Staphylococcus aureus [14], above 20 µg/mL. Also, the result in the data set on Escherichia coli, in the data set with Aspergillus and in the data set on Candida was inactive.
On to `CC(C)(C)OC(=O)N[C@@H](Cc1c[nH]c(-c2ccccc2)n1)C(=O)N[C@@H](Cc1c[nH]c2ccccc12)C(=O)N[C@@H](Cc1c[nH]c(-c2ccccc2)n1)C(=O)NCc1ccccc1`, for which the selectivity ratio in data set [2] is above 1.3; in data set [3], above 7.1; in data set [4] it was above 1.3; in data set [5] it was above 7.1; in [8], above 7.1; in data set [9], above 1.3. Besides, the selectivity ratio in data set [10] is above 7.1; in data set [11], above 1.3; in data set [12], above 1.3; in data set [13], above 7.1. Moreover, the Activity in the data set with BT-549, with Vero, in the data set with SK-OV-3, with LLC-PK1 and in the data set with SK-MEL was above 10 µg/mL each time. Moreover, the IC50 in the data set with Cryptococcus neoformans was found to be 1.4 µg/mL (≈ 1.71 µM); in the data set on Staphylococcus aureus [7] it was 7.6 µg/mL (≈ 9.27 µM); in the data set on Staphylococcus aureus [14] it was 10.5 µg/mL (≈ 12.8 µM). The molecule also yielded an MFC with Cryptococcus neoformans of 2.5 µg/mL (≈ 3.05 µM). In addition, the MIC with Cryptococcus neoformans is 2.5 µg/mL (≈ 3.05 µM); in the data set on Staphylococcus aureus [7], above 20 µg/mL; against Staphylococcus aureus [14] it was above 20 µg/mL. Further, the minimal bactericidal concentration (MBC) in the data set with Staphylococcus aureus [7] and against Staphylococcus aureus [14] was above 20 µg/mL in each case. Besides, the result in the data set with Escherichia coli, with Aspergillus and with Candida was inactive.
Regarding `CC(C)(C)OC(=O)N[C@@H](Cc1cnc[nH]1)C(=O)N[C@@H](Cc1c[nH]c2ccccc12)C(=O)N[C@@H](Cc1cnc[nH]1)C(=O)NCc1ccccc1` (Boc-His-Trp-His-NHBn), the selectivity ratio in data set [3], in [5], in data set [8], in data set [10] and in data set [13] was above 12.5 each time. The Activity with BT-549, in the data set with Vero, with SK-OV-3, with LLC-PK1 and in the data set with SK-MEL was above 10 µg/mL in each case. This molecule also yielded an MFC against Cryptococcus neoformans of 1.25 µg/mL (≈ 1.87 µM). The molecule also yielded a minimum inhibitory concentration (MIC) in the data set on Cryptococcus neoformans of 1.25 µg/mL (≈ 1.87 µM). The result in the data set with Escherichia coli, in the data set with Aspergillus and with Candida was inactive.
As to `Cc1ccc(-c2nc(C[C@H](NC(=O)[C@H](Cc3c[nH]c4ccccc34)NC(=O)[C@@H](N)Cc3c[nH]c(-c4ccc(C)cc4)n3)C(=O)NCc3ccccc3)c[nH]2)cc1`, the selectivity ratio in data set [3], in data set [5], in data set [8], in data set [10] and in [13] was above 1.8 in each case. In addition, the Activity with BT-549, in the data set on Vero, with SK-OV-3, with LLC-PK1 and in the data set with SK-MEL was above 10 µg/mL throughout. For the same molecule, in the data set on Cryptococcus neoformans, the IC50 worked out at 5.56 µg/mL (≈ 7.43 µM). Further, the MFC in the data set on Cryptococcus neoformans was 10 µg/mL (≈ 13.4 µM). Further, the MIC in the data set on Cryptococcus neoformans turned out to be 10 µg/mL (≈ 13.4 µM). In addition, the result with Escherichia coli, in the data set on Aspergillus and in the data set with Candida was inactive.
Take `COC(=O)[C@H](Cc1c[nH]c(-c2ccccc2)n1)NC(=O)[C@H](Cc1c[nH]c2ccccc12)NC(=O)[C@@H](N)Cc1c[nH]c(-c2ccccc2)n1`: the selectivity ratio in data set [3], in data set [5], in data set [8], in data set [10] and in data set [13] was above 2.7 throughout. Moreover, the Activity in the data set on BT-549, in the data set on Vero, in the data set on SK-OV-3, with LLC-PK1 and in the data set with SK-MEL was above 10 µg/mL each time. For the same molecule, the half-inhibitory concentration (IC50) with Cryptococcus neoformans was 3.71 µg/mL (≈ 5.75 µM). In addition, in the data set on Cryptococcus neoformans, the MFC amounted to 10 µg/mL (≈ 15.5 µM). This molecule also came in with an MIC against Cryptococcus neoformans of 10 µg/mL (≈ 15.5 µM). Further, the outcome in the data set with Escherichia coli, in the data set on Aspergillus and with Candida was inactive.
Regarding `COC(=O)[C@H](Cc1c[nH]c(-c2ccc(C(C)(C)C)cc2)n1)NC(=O)[C@H](Cc1c[nH]c2ccccc12)NC(=O)[C@H](Cc1c[nH]c(-c2ccc(C(C)(C)C)cc2)n1)NC(=O)OC(C)(C)C`, the selectivity ratio in data set [3], in data set [5], in [8], in [10] and in data set [13] was above 7.9 throughout. Besides, the Activity with BT-549, in the data set with Vero, in the data set on SK-OV-3, in the data set on LLC-PK1 and in the data set on SK-MEL was above 10 µg/mL in each case. The same molecule registered a concentration for half-maximal inhibition (IC50) in the data set with Cryptococcus neoformans of 1.27 µg/mL (≈ 1.48 µM). This molecule yielded an MFC with Cryptococcus neoformans of 5 µg/mL (≈ 5.83 µM). This molecule also displayed an MIC against Cryptococcus neoformans of 5 µg/mL (≈ 5.83 µM). The outcome in the data set with Escherichia coli, in the data set with Aspergillus and in the data set on Candida was inactive.
